The values below come from ChEMBL document CHEMBL3745678, “Novel β-Carboline/Hydroxamic Acid Hybrids Targeting Both Histone Deacetylase and DNA Display High Anticancer Activity via Regulation of the p53 Signaling Pathway” (J Med Chem, 2015).

Data set [1] has as its system HCT-116. Nature of the data set: Induction of DNA damage in human HCT116 cells assessed as histone H2AX phosphorylation at S139 after 12 hrs by western blot analysis. Format: functional, cell-based. The method, boiled down: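 DNA-damage marker. HCT116 cells treated 12 h with compound or vehicle. Lysates immunoblotted with anti-H2AX S139ph, and β-actin served as the control. Relative levels were obtained by densitometric scanning; means ± SD of three separate experiments.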
Background: A western blot detects proteins with antibodies after separation by electrophoresis.

The target in data set [2] is Cellular tumor antigen p53 (Homo sapiens) (UniProt P04637). Nature of the data set: Activation of p53 in human HCT116 cells assessed as p53 phosphorylation at ser15 residue at 0.1 to 5 uM after 12 hrs by western blot analysis. Format: cell-based. The conditions noted are these: HCT-116. In short, it runs like this: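 HCT116 cells exposed 12 h to compound or vehicle, then lysed on ice in PBS with 1% NP-40, 0.5% deoxycholate, 0.1% SDS and protease inhibitors. Up to 50 µg protein run on SDS-PAGE and immunoblotted for phospho-p53 (Ser15), p53 and p21. Bands quantified by densitometry against β-actin; mean ± SD of three experiments.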

Data set [3] in a line: Acute toxicity in ICR mouse assessed as survival rate at 240 mg/kg, ip measured on day 14. Format: organism-based. Conditions: in vivo. In short, it runs like this: (§1)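 Female ICR mice, single intraperitoneal injection at 585.9, 468.8, […], 300 or 240 mg/kg, or vehicle control, n = 10 per group. Deaths counted at 1 h, 4 h, daily on days 1-4 and over days 5-14. Eating, drinking, body weight and activity observed for 14 days, with survival (%) taken on day 14. LD50 calculated from mortality.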

The subject of data set [4] is HCT-116. Nature of the data set: Antitumor activity against human HCT116 cells xenografted in BALB/c mouse assessed as tumor growth inhibition at 45 and 90 mg/kg, ip measured twice per week over 22 days. Format: functional, organism-based. (In general: Xenograft models place foreign cells or tissue in a host animal.)
The subject of data set [5] is Mus musculus. Nature of the data set: Acute toxicity in ICR mouse assessed as death at 240 to 585.9 mg/kg, ip measured after 1 hr. Conditions: in vivo. Format: organism-based. In short, it runs like this:
as §1

Data set [6] concerns Mus musculus. Nature of the data set: Acute toxicity in ICR mouse assessed as death at 240 to 585.9 mg/kg, ip measured after 4 hrs. Format: organism-based. Conditions: in vivo. In short, it runs like this: as §1
The test system of data set [7] is Mus musculus. Kind of data set: Acute toxicity in ICR mouse assessed as death at 240 to 300 mg/kg, ip measured after 3 days. Format: organism-based. Conditions: in vivo, 72 h. In short, it runs like this: as §1
Data set [8] relates to Mus musculus. Nature of the data set: Acute toxicity in ICR mouse assessed as death at 468.8 mg/kg, ip measured after 5 to 14 days. Format: organism-based. The conditions noted are these: in vivo. The method, boiled down:
as §1

Data set [9] concerns HCT-116. Nature of the data set: Potency index, ratio of SAHA IC50 to compound IC50 for human HCT116 cells. Format: functional. In short, it runs like this: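 HCT116 cells seeded at 10^4 cells/ml and adhered overnight, then treated 48 h over a concentration series with 0.1% DMSO as control. MTT readout; IC50 derived from inhibition % = (1 − OD treated/OD control) × 100, three independent measurements. Index = SAHA IC50 ÷ compound IC50.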

For data set [10], the target named is Histone deacetylase (Homo sapiens) (UniProt Q13547+O15379+Q9UBN7+Q92769+Q9UQL6+Q8WUI4+Q9BY41+Q96DB2+P56524+Q9UKV0+Q969S8). Kind of data set: Potency index, ratio of SAHA IC50 to compound IC50 for HDAC in human HeLa cell nuclear extract. Format: cell-based. The method, boiled down:
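HDAC source was HeLa nuclear extract. Incubated with compound dilutions and Boc-Lys(Ac)-AMC substrate for 60 min at 37 °C, then lysine developer added for 30 min. Fluorescence read at ex 355/em 460 nm, activity expressed as % of control and IC50 fitted. Index = SAHA IC50 ÷ compound IC50.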

The test system of data set [11] is HCT-116. Kind of data set: Induction of apoptosis in human HCT116 cells at 0.1 uM after 48 hrs by annexin V-FITC/propidium iodide staining-based flow cytometric analysis. Format: functional. The method, boiled down: (§2)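 HCT116 cells cultured overnight, then exposed in triplicate for 48 h to 0.1, 1.0 or 5.0 µM, SAHA 5.0 µM or vehicle. Stained with FITC-Annexin V/PI for 15 min at room temperature.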
For orientation: Flow cytometry measures light scatter and fluorescence of single cells or particles in a stream.

For data set [12], the system named is HCT-116. Nature of the data set: Induction of apoptosis in human HCT116 cells at 1 uM after 48 hrs by annexin V-FITC/propidium iodide staining-based flow cytometric analysis. Format: functional. In short, it runs like this:
as §2

The test system of data set [13] is HCT-116. Kind of data set: Induction of caspase-3 cleavage in human HCT116 cells at 1 to 5 uM after 48 hrs by western blot analysis. Format: functional, cell-based. In short, it runs like this:
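HCT116 cells treated 48 h with or without compound. Western blots probed for Bax, Bcl-2, cleaved caspase-3 and PARP. Band intensities relative to β-actin by densitometry; means ± SD from three separate experiments.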

Data set [14] has as its target T1, Protein deacetylase HDAC6 (Homo sapiens, UniProt Q9UBN7).
T1 sequence (Q9UBN7 whole entry): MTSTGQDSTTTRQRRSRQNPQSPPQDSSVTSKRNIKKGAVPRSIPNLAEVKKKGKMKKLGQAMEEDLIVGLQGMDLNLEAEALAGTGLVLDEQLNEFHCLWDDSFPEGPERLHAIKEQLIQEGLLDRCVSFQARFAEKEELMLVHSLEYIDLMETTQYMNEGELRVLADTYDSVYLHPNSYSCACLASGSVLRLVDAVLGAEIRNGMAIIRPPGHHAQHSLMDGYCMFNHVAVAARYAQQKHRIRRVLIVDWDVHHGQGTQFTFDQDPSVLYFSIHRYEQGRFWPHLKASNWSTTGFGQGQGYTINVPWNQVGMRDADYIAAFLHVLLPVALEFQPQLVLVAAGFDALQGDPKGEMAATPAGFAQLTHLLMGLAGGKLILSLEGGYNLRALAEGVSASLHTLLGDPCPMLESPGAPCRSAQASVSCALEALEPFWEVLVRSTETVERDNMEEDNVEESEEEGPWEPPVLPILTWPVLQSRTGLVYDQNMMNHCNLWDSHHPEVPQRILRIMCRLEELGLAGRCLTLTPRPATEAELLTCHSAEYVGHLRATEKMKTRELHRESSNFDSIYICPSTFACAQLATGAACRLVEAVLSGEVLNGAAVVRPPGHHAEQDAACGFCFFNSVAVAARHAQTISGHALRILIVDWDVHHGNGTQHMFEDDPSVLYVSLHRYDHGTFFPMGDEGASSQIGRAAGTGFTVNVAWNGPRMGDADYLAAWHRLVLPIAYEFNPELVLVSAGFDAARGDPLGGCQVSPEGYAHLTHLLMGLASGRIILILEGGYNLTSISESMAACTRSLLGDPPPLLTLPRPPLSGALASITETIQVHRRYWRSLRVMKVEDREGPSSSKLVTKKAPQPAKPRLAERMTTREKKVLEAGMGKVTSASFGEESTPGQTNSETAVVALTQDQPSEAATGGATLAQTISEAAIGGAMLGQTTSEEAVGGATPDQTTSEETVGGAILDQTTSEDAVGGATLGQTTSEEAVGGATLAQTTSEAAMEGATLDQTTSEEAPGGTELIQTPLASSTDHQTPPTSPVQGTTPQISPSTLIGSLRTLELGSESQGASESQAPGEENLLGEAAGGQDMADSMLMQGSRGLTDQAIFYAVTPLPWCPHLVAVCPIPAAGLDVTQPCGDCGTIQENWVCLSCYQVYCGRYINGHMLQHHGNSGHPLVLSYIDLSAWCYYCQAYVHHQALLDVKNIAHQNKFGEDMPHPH
Kind of data set: Inhibition of recombinant human HDAC6 using Boc-Lys (Ac)-AMC as substrate after 60 mins by fluorometric analysis.

Activity calls are given as the source filed them. No cut-off for these calls is given here.

Chain of Cellular tumor antigen p53 (Homo sapiens) (P04637 whole entry, looked up): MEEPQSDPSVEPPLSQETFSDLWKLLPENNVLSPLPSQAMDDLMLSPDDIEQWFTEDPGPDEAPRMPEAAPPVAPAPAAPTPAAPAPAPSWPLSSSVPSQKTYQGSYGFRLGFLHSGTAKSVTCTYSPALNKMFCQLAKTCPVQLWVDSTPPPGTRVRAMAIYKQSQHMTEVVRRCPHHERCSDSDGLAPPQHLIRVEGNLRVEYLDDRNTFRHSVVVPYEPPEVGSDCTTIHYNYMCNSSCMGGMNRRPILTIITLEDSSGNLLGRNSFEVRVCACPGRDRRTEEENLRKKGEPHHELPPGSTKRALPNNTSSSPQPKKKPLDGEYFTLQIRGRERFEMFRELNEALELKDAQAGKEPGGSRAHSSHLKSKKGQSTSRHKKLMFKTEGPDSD

Turning to `COc1ccc(-c2nc(NC(=O)NCCCC(=O)NO)cc3c2[nH]c2ccccc23)cc1`, the Activity result in the data set on HCT-116 [1] is “Dose-dependent effect”; in the data set with Mus musculus [5] it was “Non-toxic”; with Mus musculus [6] it was “Non-toxic”; in the data set with Mus musculus [7], “Non-toxic”; with Mus musculus [8], “Non-toxic”; with HCT-116 [11] it was 21.6%. In the data set on HCT-116 [12], this compound returned an Activity of 41.3%. Moreover, the result (in data set [2]; with HCT-116 [13]) was Active. In addition, the survival at 14 day in [3] is 100%. Besides, the TGI result in the data set on HCT-116 [4] was “Active”. For the same compound, the results for the “Ratio IC50” value (with HCT-116 [9]; in data set [10]) were 7 and 2, respectively. The IC50 – broadly, the concentration at which inhibition is half-maximal – in data set [14] came out at 34 nM.
